Results taken from BindingDB's records for doi:10.1016/j.bmc.2010.03.038 (Northwestern University, 2010).

Assays:
[1] = target: Voltage-dependent L-type calcium channel subunit alpha-1C (Oryctolagus cuniculus, UniProt P15381); test: Antagonist activity at rabbit Cav1.2 expressed in HEK293 cells assessed as inhibition of voltage pulse-induced calcium current by FLIPR calcium 4 assay
Summary of the method: (§1)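 HEK293 lines stably expressing Cavβ3 and Cavα2δ-1 plus Cav1.2 α1C (rabbit) or Cav1.3 α1D (rat) were selected with zeocin/hygromycin. Calcium signals were read by FLIPR with Calcium 4 dye. IC50 came from 11-point dose-response curves. Signal percentage error (SD/mean) was 6.4% for Cav1.2 and 4.1% for Cav1.3 cells.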

[2] = target: Voltage-dependent L-type calcium channel subunit alpha-1D (Rattus norvegicus, UniProt P27732); test: Antagonist activity at rat Cav1.3 expressed in HEK293 cells assessed as inhibition of voltage pulse-induced calcium current by FLIPR calcium 4 assay; summary of the method: as §1
Voltage-dependent L-type calcium channel subunit alpha-1D, sequence (P27732 whole entry): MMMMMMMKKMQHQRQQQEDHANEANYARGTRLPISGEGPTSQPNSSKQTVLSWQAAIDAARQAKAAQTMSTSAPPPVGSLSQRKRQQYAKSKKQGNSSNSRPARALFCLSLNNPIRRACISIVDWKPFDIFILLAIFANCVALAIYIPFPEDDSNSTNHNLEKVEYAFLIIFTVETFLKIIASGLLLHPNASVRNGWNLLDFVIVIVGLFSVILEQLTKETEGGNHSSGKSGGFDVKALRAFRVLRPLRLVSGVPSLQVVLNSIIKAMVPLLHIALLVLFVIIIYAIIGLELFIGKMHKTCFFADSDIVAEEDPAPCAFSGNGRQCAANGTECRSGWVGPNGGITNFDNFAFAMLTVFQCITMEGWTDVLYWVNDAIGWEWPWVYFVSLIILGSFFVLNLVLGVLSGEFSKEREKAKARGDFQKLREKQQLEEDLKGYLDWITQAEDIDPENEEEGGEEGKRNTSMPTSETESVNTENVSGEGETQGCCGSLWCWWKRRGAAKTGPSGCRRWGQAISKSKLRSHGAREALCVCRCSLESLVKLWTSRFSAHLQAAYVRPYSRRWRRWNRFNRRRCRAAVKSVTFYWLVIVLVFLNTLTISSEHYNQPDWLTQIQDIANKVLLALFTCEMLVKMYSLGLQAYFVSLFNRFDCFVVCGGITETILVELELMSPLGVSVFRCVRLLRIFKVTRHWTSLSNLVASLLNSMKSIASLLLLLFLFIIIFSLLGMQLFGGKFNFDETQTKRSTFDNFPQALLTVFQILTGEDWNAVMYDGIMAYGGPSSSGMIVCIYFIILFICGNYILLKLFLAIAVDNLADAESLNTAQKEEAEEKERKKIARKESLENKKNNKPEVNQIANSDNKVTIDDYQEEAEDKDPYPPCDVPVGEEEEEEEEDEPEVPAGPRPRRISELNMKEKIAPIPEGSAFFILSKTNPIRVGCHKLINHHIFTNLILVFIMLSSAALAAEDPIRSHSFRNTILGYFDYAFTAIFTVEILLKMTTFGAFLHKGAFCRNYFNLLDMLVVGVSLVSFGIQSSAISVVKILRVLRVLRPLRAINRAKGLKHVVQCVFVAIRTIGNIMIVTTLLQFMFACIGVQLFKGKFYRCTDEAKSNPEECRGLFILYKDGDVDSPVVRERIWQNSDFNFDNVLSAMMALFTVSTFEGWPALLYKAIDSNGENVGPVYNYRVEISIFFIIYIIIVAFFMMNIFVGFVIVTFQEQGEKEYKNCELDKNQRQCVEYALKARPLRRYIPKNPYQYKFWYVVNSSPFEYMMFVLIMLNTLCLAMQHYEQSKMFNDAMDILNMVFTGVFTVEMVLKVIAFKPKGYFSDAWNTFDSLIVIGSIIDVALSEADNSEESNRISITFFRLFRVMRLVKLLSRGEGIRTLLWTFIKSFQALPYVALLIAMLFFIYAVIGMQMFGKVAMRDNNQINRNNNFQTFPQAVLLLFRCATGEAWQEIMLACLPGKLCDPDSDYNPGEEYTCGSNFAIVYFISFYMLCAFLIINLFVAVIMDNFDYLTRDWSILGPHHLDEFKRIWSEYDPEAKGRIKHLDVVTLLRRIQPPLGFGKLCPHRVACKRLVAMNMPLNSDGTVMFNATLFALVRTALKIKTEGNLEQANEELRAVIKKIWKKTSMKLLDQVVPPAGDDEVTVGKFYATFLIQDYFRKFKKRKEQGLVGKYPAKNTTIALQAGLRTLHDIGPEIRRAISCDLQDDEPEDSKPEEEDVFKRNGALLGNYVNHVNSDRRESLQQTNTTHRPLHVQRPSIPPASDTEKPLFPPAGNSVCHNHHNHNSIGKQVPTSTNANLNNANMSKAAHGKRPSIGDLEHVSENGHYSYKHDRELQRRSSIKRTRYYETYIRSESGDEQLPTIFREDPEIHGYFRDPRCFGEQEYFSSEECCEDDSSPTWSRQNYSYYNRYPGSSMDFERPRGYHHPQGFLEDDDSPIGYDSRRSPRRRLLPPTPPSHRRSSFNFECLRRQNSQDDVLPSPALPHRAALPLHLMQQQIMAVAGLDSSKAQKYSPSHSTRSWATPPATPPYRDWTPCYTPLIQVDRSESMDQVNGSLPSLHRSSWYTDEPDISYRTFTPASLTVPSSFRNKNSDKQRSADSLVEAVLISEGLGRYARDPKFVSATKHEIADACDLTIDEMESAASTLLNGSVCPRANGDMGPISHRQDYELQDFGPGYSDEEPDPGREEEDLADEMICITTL

Voltage-dependent L-type calcium channel subunit alpha-1C, sequence (P15381 whole entry): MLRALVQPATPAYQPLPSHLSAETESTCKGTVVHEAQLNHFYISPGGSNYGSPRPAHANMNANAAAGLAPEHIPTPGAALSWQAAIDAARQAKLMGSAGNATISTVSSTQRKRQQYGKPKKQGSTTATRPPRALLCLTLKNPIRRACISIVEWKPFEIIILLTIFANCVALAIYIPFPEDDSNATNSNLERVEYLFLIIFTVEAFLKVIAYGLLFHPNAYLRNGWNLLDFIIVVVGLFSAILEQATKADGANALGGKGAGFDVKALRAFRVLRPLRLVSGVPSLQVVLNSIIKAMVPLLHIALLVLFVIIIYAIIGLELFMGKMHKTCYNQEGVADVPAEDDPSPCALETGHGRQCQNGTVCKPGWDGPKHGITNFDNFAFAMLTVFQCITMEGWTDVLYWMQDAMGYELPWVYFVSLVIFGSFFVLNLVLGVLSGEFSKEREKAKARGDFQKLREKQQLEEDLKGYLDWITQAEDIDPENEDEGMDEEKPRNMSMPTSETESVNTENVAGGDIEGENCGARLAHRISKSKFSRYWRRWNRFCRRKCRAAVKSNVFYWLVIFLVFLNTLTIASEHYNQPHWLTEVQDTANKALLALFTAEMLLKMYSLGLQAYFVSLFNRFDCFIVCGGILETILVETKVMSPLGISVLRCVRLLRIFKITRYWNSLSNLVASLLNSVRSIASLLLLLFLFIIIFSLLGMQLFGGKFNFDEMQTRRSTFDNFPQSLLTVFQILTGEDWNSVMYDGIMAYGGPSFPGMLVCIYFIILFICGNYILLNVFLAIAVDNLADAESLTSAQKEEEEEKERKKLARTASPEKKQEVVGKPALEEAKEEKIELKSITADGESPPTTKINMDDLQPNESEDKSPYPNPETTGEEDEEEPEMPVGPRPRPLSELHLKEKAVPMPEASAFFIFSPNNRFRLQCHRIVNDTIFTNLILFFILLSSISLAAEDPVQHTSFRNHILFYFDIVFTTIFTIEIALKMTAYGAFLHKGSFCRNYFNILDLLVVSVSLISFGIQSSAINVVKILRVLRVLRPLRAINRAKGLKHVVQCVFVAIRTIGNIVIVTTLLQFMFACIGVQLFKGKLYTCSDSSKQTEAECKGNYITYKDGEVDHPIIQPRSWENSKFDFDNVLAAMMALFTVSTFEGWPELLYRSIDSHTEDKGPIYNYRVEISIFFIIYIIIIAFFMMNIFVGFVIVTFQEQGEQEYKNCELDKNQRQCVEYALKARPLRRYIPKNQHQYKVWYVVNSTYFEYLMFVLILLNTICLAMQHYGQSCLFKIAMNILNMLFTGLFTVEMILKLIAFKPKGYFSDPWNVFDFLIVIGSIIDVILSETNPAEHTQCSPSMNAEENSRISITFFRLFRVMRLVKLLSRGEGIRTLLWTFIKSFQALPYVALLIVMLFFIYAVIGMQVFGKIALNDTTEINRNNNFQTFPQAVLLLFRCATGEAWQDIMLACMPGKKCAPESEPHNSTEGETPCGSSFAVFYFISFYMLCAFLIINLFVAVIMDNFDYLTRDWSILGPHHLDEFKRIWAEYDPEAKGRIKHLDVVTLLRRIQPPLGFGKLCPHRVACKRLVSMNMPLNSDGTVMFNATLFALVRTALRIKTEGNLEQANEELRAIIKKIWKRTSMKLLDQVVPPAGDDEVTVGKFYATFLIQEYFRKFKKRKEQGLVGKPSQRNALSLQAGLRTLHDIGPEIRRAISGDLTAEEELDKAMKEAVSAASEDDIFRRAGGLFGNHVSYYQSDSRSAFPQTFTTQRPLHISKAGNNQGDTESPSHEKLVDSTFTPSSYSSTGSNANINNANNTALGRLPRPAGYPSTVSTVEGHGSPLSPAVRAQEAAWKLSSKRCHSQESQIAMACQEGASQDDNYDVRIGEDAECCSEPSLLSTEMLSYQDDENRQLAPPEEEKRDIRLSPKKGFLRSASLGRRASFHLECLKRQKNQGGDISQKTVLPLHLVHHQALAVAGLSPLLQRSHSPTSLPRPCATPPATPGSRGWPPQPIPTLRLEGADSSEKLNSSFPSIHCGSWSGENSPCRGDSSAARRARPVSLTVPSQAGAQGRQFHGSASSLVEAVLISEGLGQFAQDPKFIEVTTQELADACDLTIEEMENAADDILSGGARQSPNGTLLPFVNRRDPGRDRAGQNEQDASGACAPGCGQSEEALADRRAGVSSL

| IC50 [2] [nM] | Compound | IC50 [1] [nM] |
| --- | --- | --- |
| 15 | C=CCOC(=O)C1=C(C)N=C(C)C(C(=O)OCC)C1c1cccc([N+](=O)[O-])c1 (stereo not drawn) [3-allyl 5-ethyl 2,6-dimethyl-4-(3-nitrophenyl)-1,4-dihydropyridine-3,5-dicarboxylate] | 25 |
| 15 | COC(=O)C1C(C)=NC(C)=C(C(=O)OCc2ccccc2)C1c1cccc([N+](=O)[O-])c1 (stereo not drawn) [3-benzyl 5-methyl 2,6-dimethyl-4-(3-nitrophenyl)-1,4-dihydropyridine-3,5-dicarboxylate] | 25 |
| 10 | COC(=O)C1C(C)=NC(C)=C(C(=O)OC2C=CCCC2)C1c1cccc([N+](=O)[O-])c1 (stereo not drawn) [3-cyclohex-2-enyl 5-methyl 2,6-dimethyl-4-(3-nitrophenyl)-1,4-dihydropyridine-3,5-dicarboxylate] | 10 |
| 10 | C=C(C)C(=O)OCCOC(=O)C1=C(C)N=C(C)C(C(=O)OCC)C1c1cccc([N+](=O)[O-])c1 (stereo not drawn) [3-ethyl 5-(2-(methacryloyloxy)ethyl)2,6-dimethyl-4-(3-nitrophenyl)-1,4-dihydropyridine-3,5-dicarboxylate] | 10 |
